Laboratory results published in ChEMBL document CHEMBL3352791, “Thioaryl naphthylmethanone oxime ether analogs as novel anticancer agents” (J Med Chem, 2014).
Active and inactive are the calls of the source. The calls are words filed in the database; no cut-off is given here.

Columns and labels:
Ishikawa = assay: Antiproliferative activity against human ER-positive Ishikawa cells after 24 hrs by MTT assay; type: functional, cell-based; details: ishikawa
[1] = Antiproliferative activity against human DLD1 cells after 24 hrs by MTT assay; type: functional, cell-based; details: DLD-1, 24 h
Outline: (§1)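 MTT viability: cells seeded at 1×10^4 per well in DMEM with 10% FBS, left to adhere overnight, then serum-starved 4 h. Compounds were given at a range of doses, with 0.1% DMSO vehicle as control. EC50 was taken from dose-response curves spanning 100nM-50µM. Data are mean ± SEM from at least three independent experiments.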

Vero = assay: Antiproliferative activity against african green monkey Vero cells after 24 hrs by MTT assay; type: functional, cell-based; details: Chlorocebus sabaeus; outline: as §1
MCF7 [2] = assay: Cell cycle arrest in human […] cells assessed as accumulation at G2 phase at 7.5 uM by propidium iodide staining by FACS analysis (reference value: 10.96%); type: functional
MDA-MB-231 [3] = assay: Cell cycle arrest in human […] cells assessed as accumulation at G2 phase at 7.5 uM by propidium iodide staining by FACS analysis (reference value: 22.74%); type: functional
Mus musculus = assay: Toxicity in human MCF7 cells xenografted in NIH-3 mouse assessed as changed in body weight at 8 mg/kg, po for 29 days relative to control; type: organism-based; set-up: dose 8 mg/kg, route oral; details: in vivo, 696 h
[4] = target: Insulin receptor (Homo sapiens) (UniProt P06213); assay: Inhibition of IR (unknown origin) at 10 uM
[5] = system: Mast/stem cell growth factor receptor Kit (Homo sapiens), P10721 [D816V]; assay: Inhibition of cKit D816V mutant (unknown origin) at 10 uM
Outline: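 Cell-free kinase profiling was run as a standard 33P-ATP-based in vitro kinase assay.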

[6] = target: Phosphodiesterase 3 (Homo sapiens) (UniProt Q14432+Q13370); assay: Inhibition of PDE3 CAT (unknown origin) activity at 1 to 10 uM; type: protein assay
Outline: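 Recombinant PDE isoform activity was read by fluorescence polarization. A binding reagent complexes with the nucleotide monophosphate that the phosphodiesterase generates from cAMP/cGMP, and this raises the polarization of the labelled substrate. Reference standards were PDE1A3 10µM IBMX, PDE2A3 1nM BAY 60-7550, PDE3CAT 1µM cilostazol, PDE4CAT rolipram, PDE5CAT 0.1µM sildenafil, PDE7A […], PDE8A1 10µM BRL-50481, PDE9A1 1µM SB 36216 and PDE11A1 dipyridamole.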

[7] = target: cAMP and cAMP-inhibited cGMP 3',5'-cyclic phosphodiesterase 10A (Homo sapiens) (UniProt Q9Y233); assay: Inhibition of PDE10A1 (unknown origin) activity at 1 to 10 uM
MDA-MB-231 [8] = assay: Cytotoxicity against human MDA-MB-231 cells assessed as cell viability at 5 uM by MTT assay in presence of 100 ng/ml pertussis toxin for 16 hrs; type: functional, cell-based
MCF7 [9] = assay: Induction of apoptosis in human […] cells assessed as caspase 3 activation at 2.5 to 7.5 uM by Caspase-Glo assay; type: functional, cell-based
Outline: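 Caspase-3 activity by Caspase-Glo 3 luminescent kit.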

MCF7 [10] = assay: Induction of apoptosis in human […] cells assessed as loss of mitochondrial membrane potential at 5 uM after 24 hrs by JC-1 staining based flow cytometry; type: functional, cell-based
Outline: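 Cells given 5μM compound for 24 h, trypsinized, stained with JC-1 (1μg/ml) in medium 15 min at 37°C, PBS-washed, analysed by flow cytometry on FL1 and FL2 channels.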

MDA-MB-231 [11] = assay: Inhibition of cell migration in human MDA-MB-231 cells assessed as […] at 1 uM after 24 hrs by wound healing assay; type: functional, cell-based
MDA-MB-231 [12] = assay: Inhibition of secreted PAI-1 protein expression in human MDA-MB-231 cells at 1 uM after 24 hrs by ELISA; type: functional, cell-based
Outline: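 MDA-MB-231 cells were treated at 1µM for 24 h, with or without EGF. PAI-1 protein concentration in the collected conditioned medium was then measured by ELISA.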

MCF7 [13] = assay: Induction of apoptosis in human MCF7 cells xenografted in NIH-3 mouse assessed as increase in Bax to Bcl2 ratio in tumor at 16 mg/kg, po for 25 days by qPCR; type: functional, organism-based; set-up: dose 16 mg/kg
MDA-MB-231 [14] = assay: Inhibition of VEGF expression in human MDA-MB-231 cells at 5 uM by ELISA; type: functional, cell-based
[15] = target: Epidermal growth factor receptor (Homo sapiens) (UniProt P00533); assay: Inhibition of EGF-induced EGFR phosphorylation at Tyr992 in human MCF7 cells at 1 uM by ELISA; type: cell-based
[16] = target: Signal transducer and activator of transcription 3 (Homo sapiens) (UniProt P40763); assay: Inhibition of EGF-induced STAT3 phosphorylation in human MCF7 cells at 1 uM by ELISA; type: cell-based
[17] = target: Signal transducer and activator of transcription 3 (Homo sapiens) (UniProt P40763); assay: Inhibition of EGF-induced STAT3 phosphorylation in human MDA-MB-231 cells at 1 uM by ELISA; type: cell-based
[18] = target: T1, Signal transducer and activator of transcription 1-alpha/beta (Homo sapiens) (UniProt P42224); assay: Inhibition of EGF-induced STAT1 phosphorylation in human MCF7 cells at 1 uM by ELISA; type: cell-based
T1 sequence (whole entry): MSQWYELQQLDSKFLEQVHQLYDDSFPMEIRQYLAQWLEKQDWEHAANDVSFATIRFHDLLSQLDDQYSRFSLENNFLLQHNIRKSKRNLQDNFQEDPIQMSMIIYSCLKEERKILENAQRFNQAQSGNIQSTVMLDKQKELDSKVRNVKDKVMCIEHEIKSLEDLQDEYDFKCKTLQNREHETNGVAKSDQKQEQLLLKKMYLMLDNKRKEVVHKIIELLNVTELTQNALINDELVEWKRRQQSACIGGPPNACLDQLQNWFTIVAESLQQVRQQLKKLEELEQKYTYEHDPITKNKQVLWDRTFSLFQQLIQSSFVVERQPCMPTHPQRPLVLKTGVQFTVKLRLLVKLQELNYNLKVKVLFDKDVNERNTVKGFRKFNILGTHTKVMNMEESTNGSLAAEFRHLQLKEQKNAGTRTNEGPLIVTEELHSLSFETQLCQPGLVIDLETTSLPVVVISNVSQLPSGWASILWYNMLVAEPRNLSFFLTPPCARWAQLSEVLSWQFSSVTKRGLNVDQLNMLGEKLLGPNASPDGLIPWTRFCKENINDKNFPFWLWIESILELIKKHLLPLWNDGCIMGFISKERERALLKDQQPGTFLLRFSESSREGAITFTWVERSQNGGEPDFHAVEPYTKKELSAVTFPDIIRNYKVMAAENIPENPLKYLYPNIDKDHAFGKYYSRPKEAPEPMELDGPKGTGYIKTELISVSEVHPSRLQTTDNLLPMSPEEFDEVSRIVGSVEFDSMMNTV

[19] = target: Focal adhesion kinase 1 (Homo sapiens) (UniProt Q05397); assay: Inhibition of EGF-induced FAK phosphorylation at Tyr397 in human MDA-MB-231 cells at 1 uM by ELISA; type: cell-based

Sequence of Signal transducer and activator of transcription 3 (Homo sapiens) (P40763 whole entry): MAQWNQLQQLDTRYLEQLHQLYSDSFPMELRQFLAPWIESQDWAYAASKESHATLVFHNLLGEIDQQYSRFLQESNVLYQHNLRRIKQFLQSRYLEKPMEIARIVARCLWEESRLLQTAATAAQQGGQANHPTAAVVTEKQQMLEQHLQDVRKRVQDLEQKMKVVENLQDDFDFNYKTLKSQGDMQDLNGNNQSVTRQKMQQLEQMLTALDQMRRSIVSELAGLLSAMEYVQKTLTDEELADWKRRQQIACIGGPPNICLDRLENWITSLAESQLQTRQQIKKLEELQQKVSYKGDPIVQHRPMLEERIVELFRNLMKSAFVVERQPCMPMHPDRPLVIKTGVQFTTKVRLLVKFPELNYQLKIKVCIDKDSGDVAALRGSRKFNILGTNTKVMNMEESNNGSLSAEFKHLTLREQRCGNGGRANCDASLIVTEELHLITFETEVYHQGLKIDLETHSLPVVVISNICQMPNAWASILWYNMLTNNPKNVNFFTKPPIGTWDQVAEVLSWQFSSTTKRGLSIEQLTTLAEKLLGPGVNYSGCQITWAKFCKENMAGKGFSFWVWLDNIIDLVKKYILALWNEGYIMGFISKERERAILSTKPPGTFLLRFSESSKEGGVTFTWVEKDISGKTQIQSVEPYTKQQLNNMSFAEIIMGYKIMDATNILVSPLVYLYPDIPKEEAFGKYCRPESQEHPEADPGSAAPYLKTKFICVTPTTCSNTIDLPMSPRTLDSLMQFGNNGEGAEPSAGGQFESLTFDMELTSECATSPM
Sequence of Epidermal growth factor receptor (Homo sapiens) (P00533 whole entry): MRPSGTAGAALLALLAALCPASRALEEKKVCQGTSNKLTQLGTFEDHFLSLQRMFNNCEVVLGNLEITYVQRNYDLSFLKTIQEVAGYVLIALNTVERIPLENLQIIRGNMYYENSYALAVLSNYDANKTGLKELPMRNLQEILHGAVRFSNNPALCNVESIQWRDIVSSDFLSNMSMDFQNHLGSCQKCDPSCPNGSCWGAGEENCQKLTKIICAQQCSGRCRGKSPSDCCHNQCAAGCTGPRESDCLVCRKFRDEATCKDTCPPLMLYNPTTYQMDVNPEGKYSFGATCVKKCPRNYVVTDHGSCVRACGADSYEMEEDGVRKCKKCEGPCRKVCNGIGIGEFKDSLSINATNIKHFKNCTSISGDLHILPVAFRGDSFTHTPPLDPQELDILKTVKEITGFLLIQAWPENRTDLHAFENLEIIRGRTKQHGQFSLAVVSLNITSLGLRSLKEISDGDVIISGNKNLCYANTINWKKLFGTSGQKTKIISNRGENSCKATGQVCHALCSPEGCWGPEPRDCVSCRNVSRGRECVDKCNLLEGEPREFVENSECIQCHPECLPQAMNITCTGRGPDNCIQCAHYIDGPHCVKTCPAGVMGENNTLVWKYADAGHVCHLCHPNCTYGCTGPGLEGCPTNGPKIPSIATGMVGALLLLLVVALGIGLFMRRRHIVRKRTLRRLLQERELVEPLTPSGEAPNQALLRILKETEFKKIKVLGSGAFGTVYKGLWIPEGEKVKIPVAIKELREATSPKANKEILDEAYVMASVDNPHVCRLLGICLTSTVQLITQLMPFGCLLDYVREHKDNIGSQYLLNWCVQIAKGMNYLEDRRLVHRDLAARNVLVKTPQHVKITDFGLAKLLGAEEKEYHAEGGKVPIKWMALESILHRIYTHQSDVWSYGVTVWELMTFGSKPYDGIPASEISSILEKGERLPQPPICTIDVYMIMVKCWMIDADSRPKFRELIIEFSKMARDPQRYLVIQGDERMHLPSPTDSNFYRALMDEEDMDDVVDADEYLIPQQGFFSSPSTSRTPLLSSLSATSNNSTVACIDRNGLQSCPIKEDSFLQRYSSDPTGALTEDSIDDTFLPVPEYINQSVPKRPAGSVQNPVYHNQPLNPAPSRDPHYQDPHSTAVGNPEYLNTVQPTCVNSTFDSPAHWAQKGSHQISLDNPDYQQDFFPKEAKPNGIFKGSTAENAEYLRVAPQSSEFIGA
Sequence of Insulin receptor (Homo sapiens) (P06213 28-758 limits assumed): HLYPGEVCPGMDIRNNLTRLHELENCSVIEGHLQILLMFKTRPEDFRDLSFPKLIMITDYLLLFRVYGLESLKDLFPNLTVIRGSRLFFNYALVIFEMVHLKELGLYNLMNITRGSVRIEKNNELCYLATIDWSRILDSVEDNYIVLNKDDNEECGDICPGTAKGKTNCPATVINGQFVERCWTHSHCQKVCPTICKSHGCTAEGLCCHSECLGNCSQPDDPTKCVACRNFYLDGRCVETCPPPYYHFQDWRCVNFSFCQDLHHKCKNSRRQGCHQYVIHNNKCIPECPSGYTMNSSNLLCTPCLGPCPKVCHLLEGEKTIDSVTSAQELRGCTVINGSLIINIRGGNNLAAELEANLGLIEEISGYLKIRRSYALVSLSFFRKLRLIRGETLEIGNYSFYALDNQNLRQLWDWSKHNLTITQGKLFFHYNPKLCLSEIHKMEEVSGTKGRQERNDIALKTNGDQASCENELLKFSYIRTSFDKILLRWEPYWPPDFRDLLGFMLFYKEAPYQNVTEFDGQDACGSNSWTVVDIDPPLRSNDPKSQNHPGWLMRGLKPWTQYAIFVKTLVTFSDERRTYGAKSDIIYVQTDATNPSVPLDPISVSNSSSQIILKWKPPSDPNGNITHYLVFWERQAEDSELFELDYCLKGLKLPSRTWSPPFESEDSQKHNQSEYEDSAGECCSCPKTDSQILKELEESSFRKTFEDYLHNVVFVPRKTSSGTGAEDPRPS
Sequence of Insulin receptor (Homo sapiens) (P06213 763-1382 limits assumed): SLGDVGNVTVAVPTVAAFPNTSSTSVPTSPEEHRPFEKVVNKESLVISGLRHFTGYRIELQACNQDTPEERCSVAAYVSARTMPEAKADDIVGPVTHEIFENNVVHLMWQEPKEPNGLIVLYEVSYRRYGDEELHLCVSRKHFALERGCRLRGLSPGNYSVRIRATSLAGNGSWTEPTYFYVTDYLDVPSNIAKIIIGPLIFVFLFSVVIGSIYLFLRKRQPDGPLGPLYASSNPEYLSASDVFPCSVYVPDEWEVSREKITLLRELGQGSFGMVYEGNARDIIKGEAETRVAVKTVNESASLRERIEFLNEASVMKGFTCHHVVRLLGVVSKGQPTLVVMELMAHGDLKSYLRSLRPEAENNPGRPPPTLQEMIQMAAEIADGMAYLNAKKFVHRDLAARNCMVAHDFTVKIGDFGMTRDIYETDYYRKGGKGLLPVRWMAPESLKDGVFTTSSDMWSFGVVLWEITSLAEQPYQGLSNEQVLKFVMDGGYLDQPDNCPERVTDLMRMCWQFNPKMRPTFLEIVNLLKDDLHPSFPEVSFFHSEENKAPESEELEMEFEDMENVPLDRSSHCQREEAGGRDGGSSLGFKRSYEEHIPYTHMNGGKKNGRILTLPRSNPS
Sequence of Mast/stem cell growth factor receptor Kit (Homo sapiens), P10721 [D816V] (P10721 whole entry D816V): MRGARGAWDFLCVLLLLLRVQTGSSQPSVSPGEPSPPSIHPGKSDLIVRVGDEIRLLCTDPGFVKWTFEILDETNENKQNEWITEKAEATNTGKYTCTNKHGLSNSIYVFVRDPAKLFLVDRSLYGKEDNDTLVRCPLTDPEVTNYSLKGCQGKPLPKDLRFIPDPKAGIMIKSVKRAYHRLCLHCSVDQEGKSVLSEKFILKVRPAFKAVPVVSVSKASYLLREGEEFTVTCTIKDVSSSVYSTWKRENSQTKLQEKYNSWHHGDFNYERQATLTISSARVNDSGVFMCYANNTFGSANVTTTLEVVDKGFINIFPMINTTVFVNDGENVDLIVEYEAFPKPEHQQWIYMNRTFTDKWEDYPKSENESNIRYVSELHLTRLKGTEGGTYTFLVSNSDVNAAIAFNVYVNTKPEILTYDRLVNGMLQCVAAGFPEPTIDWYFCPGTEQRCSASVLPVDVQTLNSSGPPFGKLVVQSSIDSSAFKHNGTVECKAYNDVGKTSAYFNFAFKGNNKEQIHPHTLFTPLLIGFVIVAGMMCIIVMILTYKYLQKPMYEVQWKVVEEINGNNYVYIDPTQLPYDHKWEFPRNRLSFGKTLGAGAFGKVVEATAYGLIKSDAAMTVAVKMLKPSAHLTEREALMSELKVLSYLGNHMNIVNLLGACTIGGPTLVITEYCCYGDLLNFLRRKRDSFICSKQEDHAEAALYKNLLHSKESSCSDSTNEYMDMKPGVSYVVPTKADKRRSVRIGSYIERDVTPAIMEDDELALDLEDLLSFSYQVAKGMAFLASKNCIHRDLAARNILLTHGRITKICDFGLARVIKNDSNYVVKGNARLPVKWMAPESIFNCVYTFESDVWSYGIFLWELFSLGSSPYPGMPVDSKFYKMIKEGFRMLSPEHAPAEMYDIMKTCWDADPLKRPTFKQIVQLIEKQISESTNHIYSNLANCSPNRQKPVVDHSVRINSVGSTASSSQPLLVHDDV

SMILES: CCN(CC)CCO/N=C(\c1ccc(SC)cc1)c1cccc2ccccc12.O=C(O)C(=O)O
- EC50 (Ishikawa): 12 µM
- EC50 [1]: 15.6 µM
- IC50 (Vero): > 25 µM
- Activity (MCF7 [2]): 13.98%
- Activity (MDA-MB-231 [3]): 6.09%
- Activity (Mus musculus): Non-toxic

SMILES: CCN(CC)CCO/N=C(\c1ccc(SC)cc1)c1cccc2ccccc12
- inhibition [4]: inactive
- inhibition [5]: inactive
- inhibition [6]: inactive
- inhibition [7]: inactive
- inhibition (MDA-MB-231 [8]): inactive
- Activity (MCF7 [9]): inactive
- Activity (MCF7 [10]): Active
- inhibition (MDA-MB-231 [11]): Active
- inhibition (MDA-MB-231 [12]): Active
- Activity (MCF7 [13]): Active
- inhibition (MDA-MB-231 [14]): inactive
- inhibition [15]: Active
- inhibition [16]: Active
- inhibition [17]: Active
- inhibition [18]: inactive
- inhibition [19]: Active
